SENP6 block: inhibitors of human SENP6 protease | Q9GZR1 | Recombinant SENP6 catalytic domain, aminoluciferin luminescence | inhibition, % at 10 µM | 1.8% of 330,000 active;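 active means inhibition above about 50% at the single tested dose, limit read from the data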;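 further: plate controls were DMSO wells with enzyme for no effect and DMSO wells lacking enzyme for full effect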
SENP8 block-1: SENP8 (human) protease inhibition. 0.64% of 360,000 active. Q96LD8. inhibition, % at 20 µM. recombinant SENP8, Nedd8 substrate fluorescence. AID 602440; in the data active means inhibition mostly above about 40%, no sharp cut-off; inactive means mostly below about 27%
Target sequence (Q96LD8 whole entry, looked up): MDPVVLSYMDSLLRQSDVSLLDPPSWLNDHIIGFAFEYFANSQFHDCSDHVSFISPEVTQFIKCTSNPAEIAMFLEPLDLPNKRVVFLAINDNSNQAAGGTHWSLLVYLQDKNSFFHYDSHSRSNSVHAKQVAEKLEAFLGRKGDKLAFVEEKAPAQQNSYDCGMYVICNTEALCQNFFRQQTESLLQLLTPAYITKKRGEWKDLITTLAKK
Platelet DG rel: modulates dense granule release in human platelets. human platelet-rich plasma, SFLLRN dense granule ATP release, luminescence. inhibition, %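 (compounds screened at 7.5 µM in platelet-rich plasma)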. 0.22% of 300,000 active. AID 1663;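 active means mean replicate score, as percent of positive control, at or above 50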
SENP8 block-2: SENP8 protease inhibition | inhibition, % at 10 µM | Q96LD8 | AID 2540 | 1.2% of 330,000 active | purified SENP8, Z-RLRGG-aminoluciferin cleavage, luminescence; in the data active means inhibition above about 50%
SENP7 block: inhibitors of human SENP7 protease; Q9BQF6; recombinant SENP7, Z-RLRGG-aminoluciferin luminescence, 40 min; inhibition, % at 5 µM; 1.5% of 330,000 active; AID 434973;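 active means inhibition above about 50% at the single test dose, limit read from the data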;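 further: plate controls were DMSO with enzyme for no effect and no enzyme buffer wells for full effect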
Target sequence (Q9BQF6 706-1050 limits assumed): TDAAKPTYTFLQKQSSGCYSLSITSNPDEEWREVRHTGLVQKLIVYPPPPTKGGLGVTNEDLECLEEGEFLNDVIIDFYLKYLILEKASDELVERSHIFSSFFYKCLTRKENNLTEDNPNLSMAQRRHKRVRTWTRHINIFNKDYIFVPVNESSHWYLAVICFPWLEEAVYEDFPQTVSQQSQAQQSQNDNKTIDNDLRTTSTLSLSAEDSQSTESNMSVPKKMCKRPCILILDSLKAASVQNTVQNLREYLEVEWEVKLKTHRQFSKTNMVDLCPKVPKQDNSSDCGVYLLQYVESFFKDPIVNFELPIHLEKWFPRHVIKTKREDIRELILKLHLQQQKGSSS
SENP1 inh: inhibitors of human SENP1 SUMO protease catalytic domain; recombinant SENP1 catalytic domain, CyPet-SUMO1-YPet FRET cleavage; inhibition, % at 10 µM; 0.21% of 360,000 active;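 active means inhibition at least 30% at 10 µM, raw YFP signal under a set limit, fluorescence ratio 0.5 to 1.5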;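 further: 0% = enzyme with DMSO and 100% = no enzyme wells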
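system = hSENP1 catalytic domain, recombinant | reagent = SFCypet-SUMO1-SFYpet substrate at 25 nM | doses = one dose per compound, 10 µM, 0.5% DMSO | incubation = enzyme reaction for 50 min at room temperature, dark | measured by = FRET, CFP and YFP emission | controls = no-enzyme low, enzyme-DMSO high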
SENP8 inh conf: SENP8 (human) inhibition, single concentration confirmation; inhibition, % at 25 µM; 15% of 1,400 active; shares compounds with SENP8 block-1; purified SENP8, Nedd8-AMC/pro-Nedd8 cleavage fluorescence, 30 min; in the data active means inhibition mostly above about 39%, no sharp cut-off; inactive means mostly below about 34%
* hit, by the source's call; ? = inconclusive; . = no result shown. Most compounds without a hit are left out; they make up all but 2.6% or so of the library.

SMILES | SENP6 block | SENP8 block-1 | Platelet DG rel | SENP8 block-2 | SENP7 block | SENP1 inh | SENP8 inh conf
CC1Cc2ccccc2N1C(=O)COC(=O)c1ccc([N+](=O)[O-])o1 (stereo not given) | 25.7 | 42.5* | . | 3.5 | 18.1 | -0.7 | 79.5*
CCOC(=O)C1=C[C@@H](C2CCCCC2)N(S(=O)(=O)c2ccc([N+](=O)[O-])cc2)[C@H]1c1ccccc1 | . | 8.5 | . | . | . | -0.3 | .
O=C(Cn1c(=O)n(Cc2ccccc2)c(=O)c2cc(Cl)ccc21)NCC1CCCO1 (stereo not given) | -6.7 | -2.3 | 2.1 | -10.2 | -8.7 | 1.2 | .
CC(C)C[C@H](N)C(=O)N1CCC(C(=O)N[C@H](C(=O)NC(C)c2ccccc2)C(C)C)CC1 (stereo not given in full) | 6.9 | 42.0* | -2.5 | 3.9 | -7.9 | -0.4 | 11.2
CN(C)c1cccc2c1c(NC(=O)c1ccc(Cl)cc1)nn2C | -13.6 | 59.5* | -5.5 | -2.1 | 1.9 | 0.3 | 20.7
Oc1ccccc1C1Nc2cccc3cccc(c23)N1 | 30.4 | -112.7 | 4.8 | 15.7 | 4.6 | -3.0 | .
COc1ccc(N2CSC3=C(C#N)C(c4cccc(OC)c4OC)CC(=O)N3C2)cc1 (stereo not given) | 4.5 | -15.6 | 21.9 | 12.1 | 10.4 | -33.6 | .
CN1C2=CC=CC=CC2=[N+](C)C12C=CC(=[N+]([O-])[O-])C=C2[N+](=O)[O-] (stereo not given) | 15.9 | 53.4* | 6.0 | 4.1 | 12.6 | -6.0 | 25.6
Cc1ccc(C(=O)N2CCN(c3ccc([N+](=O)[O-])c(NCc4ccco4)c3)CC2)cc1 | -10.1 | 48.0* | ? | -4.8 | 5.6 | 3.5 | 14.4
COc1ccc(NC(=O)CN(C)C(=O)CSCC(=O)Nc2ccc(C)cc2)cc1 | -7.6 | 53.1* | -15.7 | -13.8 | -18.8 | -1.1 | 7.8
COc1ccc(NC(=O)Nc2ccc(F)cc2F)c(C)c1 | -2.5 | 17.5 | 1.4 | 1.1 | 3.8 | 0.6 | .
CC(C)C[C@H](NC(=O)c1cc2cc(Cl)ccc2n1C)C(=O)N1CCC[C@H]1C(=O)O | -17.4 | 46.7* | -3.3 | -3.1 | 11.3 | 2.5 | 8.4
N#Cc1ncc(C(F)(F)F)cc1Sc1ccc(N)cc1 | -11.3 | 44.6* | -5.8 | 4.0 | 4.9 | 2.8 | 24.4
Nn1c(-c2ccccc2Cl)nnc1-c1ccccc1Cl | 12.9 | 40.1* | . | -5.9 | 8.5 | 0.7 | 9.1
O=[N+]([O-])c1ccc(N2CCCCC2)cc1NCCOc1ccccc1 | -3.3 | 40.5* | -19.8 | -9.8 | -2.1 | 1.6 | 19.9
Cc1nnc(N/N=C/c2cccc(C(F)(F)F)c2)n1N | 3.4 | 48.9* | -0.2 | 2.5 | 4.1 | 2.2 | 22.1
Cc1[nH]n(-c2ccccc2)c(=O)c1S(=O)(=O)c1ccccc1 | -4.9 | 71.1* | 8.7 | -0.2 | 2.5 | 2.6 | 43.2*
CCOc1cc(C(c2c(C)[nH][nH]c2=O)c2c(C)[nH][nH]c2=O)ccc1O | -4.2 | 46.9* | 4.0 | 6.1 | 9.5 | 3.1 | 52.7*
O=C(c1ccc(-c2cc(O)c3ncccc3c2)cc1)N1CCNCC1 | -2.5 | 15.5 | . | -4.7 | -10.4 | 2.2 | .
C[C@H]1CN([C@@H](C)CO)C(=O)c2cc(C#CC3CCCC3)cnc2O[C@H]1CN(C)C(=O)Cc1ccccn1 | . | 11.6 | . | . | . | -5.9 | .
CSc1ccc(CN(C)CC(=O)NCCc2ccccc2)cc1 | -13.9 | 5.7 | 0.7 | -10.3 | -3.6 | -0.8 | .
O=C(NCC(=O)N(CC1CCCO1)C(C(=O)NC1CCCC1)c1cccnc1)c1ccco1 (stereo not given) | 1.7 | 41.5* | -1.2 | 2.3 | -1.0 | 0.2 | 13.8
CCOC(=O)C(/C=C(\C#N)C(=O)OCC)=C(/N)N1CCN(c2ccc(Cl)cc2)CC1 | -6.6 | 46.5* | -3.9 | -3.3 | 6.6 | -4.1 | 23.2
c1ccc(-c2ncc(CN3CCN(c4ccccn4)CC3)[nH]2)cc1 | -21.2 | 6.9 | -12.3 | -17.9 | 4.7 | 4.0 | .
COc1ccc(NC(=O)Nc2ccc(N3CCOCC3)c3nonc23)c(OC)c1 | 14.0 | 44.0* | 3.4 | 11.0 | 7.6 | 14.1 | 11.0
SMILES | SENP6 block | SENP8 block-1 | Platelet DG rel | SENP8 block-2 | SENP7 block | SENP1 inh | SENP8 inh conf
Oc1cccc(C=NNc2ccccn2)c1 | . | 14.2 | . | . | . | 1.4 | .
N#Cc1ccc(-c2nc3c4ccccc4ccn3c2CC2CCCCC2)cc1 | . | -388.4 | . | . | . | -2.0 | .
S=C(Nc1ccc2c(c1)OCO2)Nc1ccc2c(c1)OCO2 | 36.8 | 52.8* | 16.2 | 4.9 | 7.5 | -8.8 | 21.2
O=[N+]([O-])c1ccc(C2=Nc3cc(Cl)ccc3OC2)cc1 | -0.8 | -5.3 | 5.9 | -9.8 | -8.4 | 15.3 | .
COc1ccccc1N1CCN(/N=C/c2ccc(Cl)c([N+](=O)[O-])c2)CC1 | 6.9 | 19.4 | 10.9 | -27.3 | 3.0 | 2.4 | .
Cc1ccc(C)c2c1CCCC2=O | . | 6.4 | . | . | . | 0.7 | .
O=C(CN1C(=O)CSC1=O)N1CCc2ccccc2C1 | 35.9 | 41.8* | 1.0 | -2.1 | 3.0 | -3.0 | 62.9*
CCCCc1ccc(S(=O)(=O)NC(=O)C2(C)CCN2C(=O)Cc2ccccc2)cc1 (stereo not given) | . | 5.2 | . | . | . | 0.5 | .
COc1ccc(N2CCN(C(=O)C3CCCN3S(=O)(=O)c3cccc4nsnc34)CC2)cc1 (stereo not given) | -5.7 | 10.5 | 3.7 | 8.0 | 1.7 | 2.1 | .
C/C(=N\NC(=O)c1[nH]c2c([N+](=O)[O-])cc(C)cc2c1-c1ccccc1)c1cccnc1 | -7.7 | 60.3* | 1.8 | 3.3 | 3.8 | 2.3 | 13.1
O=[N+]([O-])c1ccccc1NC1CCN(Cc2ccccc2)CC1 | -15.8 | 44.2* | 14.7 | 1.2 | 10.6 | 1.4 | 19.7
CC(/C=C/C(=O)c1ccc(C)cc1)=C\c1ccccc1 | -0.8 | 46.2* | 4.3 | -17.1 | 3.4 | -0.5 | 17.2
O=C(CCN1C(=O)/C(=C\C=C\c2ccccc2)SC1=S)Nc1ccccc1C(=O)O | -0.5 | -2.3 | -11.1 | 8.6 | 3.3 | -9.1 | .
COC(=O)C(C)Sc1nc2c(cnn2-c2ccc(Cl)cc2)c(=O)[nH]1 (stereo not given) | 9.2 | 17.7 | 5.1 | 5.1 | 4.9 | 1.5 | .
O=C(c1cc(S(=O)(=O)NCc2ccco2)ccc1Br)N1CCOCC1 | -3.0 | -2.1 | . | 4.2 | -0.3 | 2.2 | .
CC(C)(C)c1cc(CCC(=O)NCCc2ccccn2)cc(C(C)(C)C)c1O | -7.6 | 9.7 | -1.1 | -4.2 | -5.7 | 1.2 | .
C/C(=C\C(=O)c1ccc(Br)cc1)Nc1cccc(Cl)c1 | 4.9 | 40.4* | . | -13.1 | -2.1 | 2.5 | -11.6
CNc1ccc([N+](=O)[O-])cc1-c1nc2ccccc2[nH]c1=O | 0.5 | 41.9* | -2.2 | 7.0 | -9.8 | 6.1 | 14.6
O=[N+]([O-])c1ccc(C=NN2CCOCC2)s1 | . | 47.8* | . | . | . | 12.5 | 49.8*
